Series [1] in a line: folding enthalpy; higher = less favourable; fluorescence melt of hairpins on a sequencing array, two-state fit. The settings on record: sodium 0.088 M. The gist of the method: (§1)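 Melting temperature and folding enthalpy were obtained by bootstrapped two-state fitting. Fits used Cy3 fluorescence of library hairpins with annealed Cy3 and quencher oligos on a sequenced MiSeq flow cell, imaged in 50 mM Na-HEPES pH 8.0, 25 mM NaCl in 2.5 °C steps up to 60 °C and normalised to pre-quench Cy3 and control constructs. Four replicates were combined by inverse-variance weighting, and fitted temperatures were raised by 9.35 °C to match UV melts.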

Series [2] can be described thus: melting temperature; fluorescence melt of hairpins on a sequencing array, two-state fit, raised by 9.35 °C to match UV melts. The settings on record: sodium 0.088 M. The essentials:
as §1

Consider GCAGAGCGAAAGCTGCGC ((..(((....)))..)), for which the folding enthalpy in series [1] was -21 kcal/mol. Besides, the Tm in series [2] was 61.3 °C.
For GTTTGCGAAAGCAGAAAC ((((((....)))..))), in that order: -11.2 kcal/mol and 34.2 °C.
For GTAGGCGAAAGCCTTTAC ((((((....)))..))), in that order: -8.65 kcal/mol and 24.7 °C.
For GTGAGCACGAAAGTGCAC (((..(((....)))))), in that order: -8.71 kcal/mol and 60.1 °C.
As for GAGTGGCCGAAAGGCCTC (((..(((....)))))), in series [1], the folding enthalpy was -6.93 kcal/mol. Further, in series [2], the Tm came to 38.3 °C.
In the same order, the values of GAGTACACGAAAGTGCTC (((..(((....)))))) are -14.9 kcal/mol and 33.7 °C.
For the sequence GTTATTCCGAAAGGAAAC (((..(((....)))))), in series [1], the folding enthalpy is -7.61 kcal/mol. Also, in series [2], the Tm is 21.5 °C.
For the sequence GATCAGTTCTCTGATC ((((((....)))))), the folding enthalpy in series [1] was -42.1 kcal/mol. Also, the Tm in series [2] was determined as 52.1 °C.
In the same order, the values of GTCCGGCGAAAGCCTGAC (((.(((....))).))) are -20.9 kcal/mol and 51.8 °C.
In the same order, the values of GCTTGGCGAAAGCGTAGC (((..((....))..))) are -16.2 kcal/mol and 39.6 °C.
For GTGACGTCGAAAGACCAC (((..(((....)))))), in that order: -13.6 kcal/mol and 40.3 °C.
Consider GTAGTACGAAAGTAATAC (((.(((....))).))), for which the folding enthalpy in series [1] was -28.9 kcal/mol. In series [2], the Tm is 43.2 °C.
In the same order, the values of GCGACTTTTCGC ((((....)))) are -21.6 kcal/mol and 49 °C.
In the same order, the values of GGTCGCGAAAGCGGACC ((((((....))).))) are -22.9 kcal/mol and 67.1 °C.
Regarding GAGGGAGGAAACTCTCTC (((.(((....))).))), the folding enthalpy in series [1] was -24.6 kcal/mol. For the same sequence, the Tm in series [2] was 44.2 °C.
For GCCAACGGAAACGTTAGC ((.((((....)))).)), in that order: -23.6 kcal/mol and 40 °C.
On to GTCGTACGAAAGTAGGAC (((.(((....))).))), for which, in series [1], the folding enthalpy is -39.7 kcal/mol. Also, the Tm in series [2] was found to be 53.7 °C.
In the case of GATCACGTTGTGATC ((((((...)))))), in series [1], the folding enthalpy was -38.1 kcal/mol. Also, in series [2], the Tm is 60.1 °C.
In the same order, the values of GTTTAAGGAAACTTAGAC ((.((((....)))).)) are -14.3 kcal/mol and 32.6 °C.
In the same order, the values of GTCTTCGAAAGAATGAC ((((((....))).))) are -25 kcal/mol and 37.9 °C.
For GAGGCTGGAAACGGCCTC (((((.(....).))))), in that order: -46.4 kcal/mol and 59.6 °C.
Regarding GCTTCCGAAAGGACTAGC ((((((....)))..))), the folding enthalpy in series [1] was -16.2 kcal/mol. Further, in series [2], the Tm was 35.7 °C.
For GCAACACGAAAGTGCTGC (((.(((....))).))), in that order: -48.4 kcal/mol and 54.8 °C.
For GCCTCTCCGAAAGGAGGC (((..(((....)))))), in that order: -12.4 kcal/mol and 52.9 °C.
In the same order, the values of AGGGTGAAAACCCT (((((....))))) are -19.3 kcal/mol and 53.9 °C.
GATCCGCGTCCGGATC ((((((....)))))): the folding enthalpy in series [1] is -41.8 kcal/mol. Moreover, the Tm in series [2] worked out at 57.6 °C.
For GGAGCAGCGAAAGCTTCC (((..(((....)))))), in that order: -13.8 kcal/mol and 30.8 °C.
In the same order, the values of GCTCTGCGAAAGCAGCGC ((.((((....)))).)) are -17.3 kcal/mol and 57.6 °C.
Consider GTTTCGCGAAAGCGCAAC (((.(((....))).))), for which the folding enthalpy in series [1] was -22.8 kcal/mol. Further, in series [2], the Tm is 44.7 °C.
For GGTTCCGAAAGGAACACC ((((((....)))..))), in that order: -8.81 kcal/mol and 51.9 °C.
For GACAAGCGAAAGCTGTC (((.(((....)))))), in that order: -23.1 kcal/mol and 56 °C.
On to GGCATCGAAAGATTCGCC ((((((....)))..))), for which the folding enthalpy in series [1] is -25.4 kcal/mol. The Tm in series [2] was 36.5 °C.
On to GAGTCCGAAAGGACACTC ((((((....)))..))), for which the folding enthalpy in series [1] was -12.5 kcal/mol. In addition, the Tm in series [2] is 54.4 °C.
Turning to GCTGGCGGAAACGCTAGC (((.(((....))).))), in series [1], the folding enthalpy is -40.5 kcal/mol. Further, the Tm in series [2] came to 59.1 °C.
Consider GACAGCGAAAGCTATGTC ((((((....)))..))), for which, in series [1], the folding enthalpy was -19.1 kcal/mol. Also, in series [2], the Tm came to 43.5 °C.
For GATCTTGGAAAAGATC ((((((....)))))), in that order: -33 kcal/mol and 49 °C.
Regarding GTCACCGCGAAAGCGGAC (((..(((....)))))), the folding enthalpy in series [1] is -5.92 kcal/mol. Also, the Tm in series [2] turned out to be 26.5 °C.
As for GATCGACTGGTCGATC ((((((....)))))), in series [1], the folding enthalpy is -37.5 kcal/mol. Further, the Tm in series [2] came out at 62.7 °C.
Turning to GATCCGCCACCGGATC ((((((....)))))), the folding enthalpy in series [1] was -34.3 kcal/mol. In addition, the Tm in series [2] is 56.4 °C.
With GTTAGTCGAAAGACAAC (((.(((....)))))), the folding enthalpy in series [1] was -20.4 kcal/mol. Also, in series [2], the Tm worked out at 39.5 °C.
In the same order, the values of GTCCACGAAAGTGTTGAC ((((((....)))..))) are -17 kcal/mol and 31.6 °C.
GACTGCCCGAAAGGGGTC (((..(((....)))))): in series [1], the folding enthalpy was -9.57 kcal/mol. Besides, the Tm in series [2] is 35.6 °C.
GCGACTCTCGC ((((...)))): the folding enthalpy in series [1] was -22.2 kcal/mol. In series [2], the Tm amounted to 49.3 °C.
For GCCTACGGAAACGCAAGC ((.(.((....)).).)), in that order: -11.9 kcal/mol and 26.9 °C.
In the same order, the values of GCTTTGCGAAAGCTACGC ((.(.((....)).).)) are -13.2 kcal/mol and 45.4 °C.
In the same order, the values of GCGAGAACTCGC ((((....)))) are -27.4 kcal/mol and 54.9 °C.
Consider GATCTGTTGACAGATC ((((((....)))))), for which the folding enthalpy in series [1] is -43.8 kcal/mol. Also, the Tm in series [2] was found to be 53.1 °C.
In the same order, the values of GATCCTGTGTAGGATC ((((((....)))))) are -31.5 kcal/mol and 52.3 °C.
In the same order, the values of GGAGAGGGAAACCTTTCC (((.(((....))).))) are -27.3 kcal/mol and 38.2 °C.
As to GATCGCGCGTGCGATC ((((((....)))))), the folding enthalpy in series [1] is -26.4 kcal/mol. Besides, the Tm in series [2] worked out at 67.9 °C.
For GAAAGGGGAAACTCTTTC (((((.(....).))))), in that order: -25 kcal/mol and 36.3 °C.
As for GCACTACGAAAGTATTGC (((.(((....))).))), the folding enthalpy in series [1] is -31.2 kcal/mol. In series [2], the Tm was found to be 45.9 °C.
On to GCCACGCGAAAGCGCTGC ((..(((....)))..)), for which the folding enthalpy in series [1] is -11 kcal/mol. In series [2], the Tm stood at 37.4 °C.
Turning to GTTGCTCCGAAAGGAAAC (((..(((....)))))), in series [1], the folding enthalpy was -10 kcal/mol. Besides, the Tm in series [2] was found to be 28.1 °C.
For GATCCGAGTCCGGATC ((((((....)))))), in that order: -40.2 kcal/mol and 56 °C.
For GCCGTAGGAAACCACGGC (((((.(....).))))), in that order: -34.2 kcal/mol and 54.4 °C.
In the same order, the values of GATCACTCGAGTGATC ((((((....)))))) are -39.9 kcal/mol and 59.4 °C.
Turning to GCGCCCGAAAGGGACCGC ((((((....)))..))), the folding enthalpy in series [1] was -22.7 kcal/mol. Also, in series [2], the Tm turned out to be 50.3 °C.
Take GATCTCCGGGAGATC ((((((...)))))): the folding enthalpy in series [1] was -39.7 kcal/mol. The Tm in series [2] was found to be 52.8 °C.
For GCAATCGAAAGATGGTGC ((((((....)))..))), in that order: -21.2 kcal/mol and 36.3 °C.
Take GCATTGCGAAAGCTAGGC ((.(.((....)).).)): in series [1], the folding enthalpy was -17.9 kcal/mol. Also, the Tm in series [2] was 48.7 °C.
For GGCCTCGAAAGAGTAGCC ((((((....)))..))), in that order: -25.9 kcal/mol and 49.2 °C.
In the same order, the values of GTGAGACGAAAGTCACAC (((.(((....))).))) are -31.3 kcal/mol and 55.4 °C.
Regarding GGGCTCGAAAGAGGTCCC ((((((....)))..))), the folding enthalpy in series [1] is -17.1 kcal/mol. Moreover, in series [2], the Tm was 48.2 °C.
GTGAGCGAAAGCTACAC ((((((....))).))): in series [1], the folding enthalpy is -16.1 kcal/mol. In addition, in series [2], the Tm was found to be 49.1 °C.
In the case of GGCCTGGGAAACCGGGCC ((((.((....)).)))), in series [1], the folding enthalpy was -30.6 kcal/mol. Also, the Tm in series [2] was determined as 66.3 °C.
Regarding GGTGACACGAAAGTGACC (((..(((....)))))), in series [1], the folding enthalpy was -15.8 kcal/mol. The Tm in series [2] was 38.1 °C.
In the same order, the values of GCGTCTGCACGC ((((....)))) are -17.6 kcal/mol and 52.5 °C.
For GATCGAACAATCGATC ((((((....)))))), in that order: -31.3 kcal/mol and 47.4 °C.
For GCGTCAGGAAACCAACGC ((((..(....)..)))), in that order: -25.1 kcal/mol and 40.3 °C.
As to GTTGGCGAAAGCCTAAAC ((((((....)))..))), in series [1], the folding enthalpy is -8.68 kcal/mol. For the same sequence, in series [2], the Tm was 30.7 °C.
As for GAGAACGAAAGTTCGCTC ((((((....)))..))), in series [1], the folding enthalpy is -19.8 kcal/mol. Further, the Tm in series [2] was determined as 53.6 °C.
For GCAGTGTCGAAAGACTGC (((..(((....)))))), in that order: -23 kcal/mol and 48.3 °C.
Take GATCCGTCCCCGGATC ((((((....)))))): in series [1], the folding enthalpy was -32.1 kcal/mol. For the same sequence, the Tm in series [2] worked out at 56.5 °C.
